The sample as a whole holds a higher share of hits than the screen did.
Yeast lifespan up: extends the lifespan of yeast | S. cerevisiae growth with nicotinamide, OD615; deaD strain in restrictive glucose medium | inhibition of the nicotinamide effect, % at 10 µM | 0.68% of 130,000 active;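 active means inhibition above a set limit, placed 3 SD over the median of all compounds, cut at about 26% in these data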;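 further: 0% = nicotinamide-treated wells and 100% = cells grown without nicotinamide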
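Test system – modified budding yeast, DeaD strain · Compound – single dose 10 µM compound, 0.25% DMSO · Times – culture preincubation 4 h, compound exposure 48 h, both 30 °C · Detection – optical density (absorbance) at 615 nm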
Yeast growth inh: reduces growth of yeast BB579 in restrictive medium; S. cerevisiae BB579 growth, OD615, 48 h; inhibition, % at 10 µM; 0.51% of 140,000 active;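 active means inhibition above a set limit, 3 SD over the mean compound inhibition, cut at about 44% in these data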
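Detection: OD615 turbidity measurement; Material: Saccharomyces cerevisiae DeaD strain BB579, replicative lifespan model yeast; Timing: 48 h exposure, 30 °C; Doses: single 10 µM dose; Medium: CSMM-D restrictive synthetic medium containing dextrose (glucose); Controls: amphotericin B at 10 µg/mL as positive control.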
PostGolgi yeast: growth inhibition of a yeast mutant, post-Golgi transport screen. post-Golgi transport phenotypic cell assay. inhibition, % at 10 µM. 0.9% of 98,000 active. AID 739;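 further: yeast cells grown in 1536-well plates; yeast grown about 18 h at 30C before absorbance read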
PostGolgi ctrl: inhibits growth of the yeast control strain; inhibition, % at 10 µM; 5% of 98,000 active; efflux-deficient yeast background strain, growth absorbance A615, 16 h
* hit, by the source's call; · = no result shown. Unless noted, no stated cut-off is given here; in the data, active means inhibition above about 30%; inactive means the rest.

SMILES	Yeast lifespan up	Yeast growth inh	PostGolgi yeast	PostGolgi ctrl
Clc1ccc(CSc2ncccn2)cc1	-6	-21	-1	7
CCN1CCN(Cc2ccccc2NC(=O)Nc2ccc(C)cc2)CC1	-14	-5	-3	35*
C=CCNC(=O)/C(C#N)=C/c1ccccc1OCc1ccc(C(=O)OC)cc1	35*	-52	·	·
CCn1c(SCC(=O)O)nnc1C1CCCCC1	-8	-35	12	31*
CSc1nc(-c2ccccc2)nn1C(=O)c1ccc(C)cc1	-11	-6	-3	-1
Cc1cc(C)c(C#N)c(N2CCN(CCOc3ccc(Cl)cc3)CC2)n1	-2	-42	2	32*
CCCn1nc([N+](=O)[O-])c(C(C#N)c2nc3ccccc3o2)c(Cl)c1=O (centres undefined)	-1	10	·	·
COc1ccc(Cl)cc1NC(=O)c1ccco1	-12	-17	0	3
N#Cc1ccsc1NC(=O)CN1CCN(S(=O)(=O)c2ccccc2C(F)(F)F)CC1	0	-46	·	·
CCCCS(=O)CC(COc1ccc(Cl)cc1)OC(=O)c1ccccc1 (centres undefined)	13	-22	-4	42*
NC(=O)c1cc(-c2ccccc2)sc1NC(=O)CN1CCCCC1	-7	-18	·	·
CCN(CC)C(=O)CSc1nc(OC)cc(=O)[nH]1	8	-11	·	·
COc1ccc(/C=C2\SC(=S)N(NC(=O)c3csc4c3CCCC4)C2=O)cc1	-1	-57	37*	5
CC(=O)Nc1sc2c(c1C(c1ccc(F)cc1)N1CCOCC1)CCCC2 (centres undefined)	-15	-8	-3	19
CCOC(=O)c1sc(Nc2cccc(C)c2C)nc1C	-14	-20	-12	9
COc1ccc(CN2CC(C(=O)NCCCN3CCOCC3)CC2=O)cc1 (centres undefined)	3	-53	-5	35*
COc1ccc(C(NC(=O)C2CCCCC2)c2c(O)ccc3ccccc23)cc1 (centres undefined)	8	-15	·	·
CCCCOC(=O)Nc1ccc(C)c(Cl)c1	-23	-51	-7	17
COc1ccc(Cl)cc1NC(=S)NCCSc1ccc(C)cc1	-6	16	·	·
CCOC(=O)CNC(=O)c1sc2ncnc(N3CCc4ccccc4C3)c2c1C	2	-30	10	19
CCc1ccccc1NC(=O)COc1cccc2ccc(C)nc12	-2	-54	·	·
COc1ccccc1CN(Cc1ccco1)S(=O)(=O)c1ccc(-n2cnnn2)c(OC)c1	-1	-55	22	36*
CC1CN(CC(O)COc2ccc(C(C)C)cc2)CC(C)O1 (centres undefined)	-15	-52	59*	22
O=C(NNC(=O)C(c1ccccc1)c1ccccc1)c1cccs1	2	7	3	2
CC(=O)CC(=O)Nc1ccc(Nc2ccccc2)cc1	-4	-29	·	·
SMILES	Yeast lifespan up	Yeast growth inh	PostGolgi yeast	PostGolgi ctrl
O=C(c1ccc(CNc2c(N3CCCC3)c(=O)c2=O)cc1)N1CCc2ccccc2C1	-3	-49	7	1
COC(=O)c1ccc(/C=N/OCC(=O)NC2CCCC(C)C2C)cc1 (centres undefined)	1	-29	11	40*
Cc1sc2nc(C(C)C)nc(SCC(=O)NCc3ccco3)c2c1C	-5	-59	4	40*
Cc1ccc(-c2nc3ccccc3s2)cc1S(=O)(=O)N1CCCC1	-27	-25	28	31*
Cc1ccc(N=Cc2c(O)n(-c3cc(Cl)ccc3N3CCOCC3)c(=O)c3ccccc23)cc1C	-2	-31	8	4
COCCC(=O)NC12CC3CC(CC(C3)C1)C2	-2	-24	-7	35*
COc1ccc(Oc2cc(C(F)(F)F)cnc2C(N)=O)cc1	-10	0	12	-6
CCCCNC(=S)NCc1ccc2c(c1)cc(C)n2C	-2	45*	·	·
COCCCN(C(=S)NC(=O)c1ccc(C(C)(C)C)cc1)c1c(N)n(Cc2ccccc2)c(=O)[nH]c1=O	-5	-4	·	·
CN(c1ccccc1)S(=O)(=O)c1cccc(C(=O)OCC(=O)NCc2ccc3c(c2)OCO3)c1	5	-34	·	·
CCCn1c(SCC(=O)NC(C)C23CC4CC(CC(C4)C2)C3)n[nH]c1=O (centres undefined)	-8	-19	-2	38*
COc1ccc(Nc2nc(CN3CCOCC3)nc3sc4c(c23)CCC(C)C4)cc1OC (centres undefined)	1	-11	·	·
O=C(O)c1ccc(NC2=C(N3CCOCC3)C(=O)c3ccccc3C2=O)cc1	6	-6	·	·
CC(C)Cc1ccc(/C=C/C(=O)NC2CC2)cc1	6	-41	·	·
COc1cc(S(=O)(=O)N(Cc2ccccn2)Cc2ccccc2Cl)ccc1-n1cnnn1	·	-25	·	·
Cc1ccc(-n2ncc3c(NCc4ccc5c(c4)OCO5)ncnc32)c(C)c1	-5	-18	4	38*
O=Cc1cc2ccccc2nc1SCc1ccc(Cl)c(Cl)c1	17	-70	-5	38*
O=C(Cn1c(C(=O)NCc2ccco2)cc2sccc21)c1ccccc1	7	-48	-4	44*
COc1cc2ccccc2cc1C(=O)Nc1ccccc1N1CCN(S(C)(=O)=O)CC1	1	-47	19	38*
Cc1nc(NC(=O)c2ccccc2)sc1-c1csc(Nc2ccc(F)cc2)n1	-13	-33	33*	-3
Cn1c(N2CCOCC2)c(/C=N/OC(=O)c2ccc(F)cc2)c2ccccc21	-23	85*	42*	34*
COc1cc2oc3ccccc3c2cc1N(CC(=O)N1CCCCC1)S(=O)(=O)c1ccc(C)cc1	-7	-63	-3	43*
COc1ccc(OC)c(NS(=O)(=O)c2ccc(NC(=O)c3ccc(NS(C)(=O)=O)cc3)cc2)c1	11	-12	·	·
O=C(COc1cccc2ccccc12)N1c2ccccc2CCc2ccccc21	-12	-8	18	32*
O=C1NC(=O)C2(COC3(CCCC3)OC2)S1	-2	-49	4	35*
SMILES	Yeast lifespan up	Yeast growth inh	PostGolgi yeast	PostGolgi ctrl
O=S1(=O)C[C@H]2NC(=S)N(c3ccccc3)[C@H]2C1	-5	0	·	·
O=C(OCn1nnc2ccccc2c1=O)c1cn(-c2ccccc2)nc1-c1cccnc1	-21	-13	34*	4
[S-]C(=Nc1ccc(Cl)cc1)N[n+]1ccccc1	2	-3	·	·
CCSc1c(C(=O)NC)ccc2c1C(=O)c1ccccc1C2=O	27	-33	-1	10
Oc1ccc2ccccc2c1N=Nc1ccccn1	-7	90*	6	8
COCCOC(=O)c1c(NC(=O)CN2CCCc3ccccc32)sc(C(N)=O)c1C	-2	-28	·	·
CCN1CCN(c2nc3sc4c(c3c3ncnn23)CC(C)CC4)CC1 (centres undefined)	-23	10	0	5

Assay outcomes (PubChem)
